How the values were obtained:
[1] = biological target: T1, Sulfonylurea receptor 2, Kir6.2 (Homo sapiens, UniProt O60706+Q14654); test: (§1) Ability to open human urinary bladder Kir6.2 channel containing SUR2B in Ltk cells by FLIPR assay; format: functional, cell-based
Procedure, shortened: (§2)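 Ltk- cells stably transfected with the Kir6.2/SUR2B exon 17- splice variant. Membrane potential was followed with DiBAC dye in a 96-well cell-based kinetic fluorescence (FLIPR) assay. The highest concentration tested was 10 µM. Each compound's maximal fluorescence response was expressed as % of the response to the reference opener.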

[2] = biological target: T2, Sulfonylurea receptor 2, Kir6.2 (Homo sapiens) (UniProt Q14654+O60706); test: Activity against pig bladder KATP channel opening assessed as ability to relax field-stimulated pig detrusor relative to P1075; format: functional; conditions: Sus scrofa; target entry is the homologue from another species
[3] = biological target: T2, Sulfonylurea receptor 2, Kir6.2 (Homo sapiens); test: Ability to open human urinary bladder Kir6.2 containing SUR2B in Ltk cells by FLIPR assay relative to P1075; format: functional, cell-based; procedure, shortened: as §2
[4] = biological target: T2, Sulfonylurea receptor 2, Kir6.2 (Homo sapiens); test: Activity against pig bladder KATP channel opening assessed as ability to relax spontaneous bladder contraction relative to P1075; format: functional; conditions: Sus scrofa; target entry is the homologue from another species
[5] = biological target: T1, Sulfonylurea receptor 2, Kir6.2; test: Activity against pig bladder KATP channel opening assessed as ability to relax spontaneous bladder contraction; format: functional, Sus scrofa; conditions: target entry is the homologue from another species
Procedure, shortened: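 Spontaneously contracting detrusor strips were taken from near the trigonal region of Landrace pig bladder. Increasing concentrations of test agent were applied, and the reduction in area under the curve (AUC) of the spontaneous contractions was measured.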

[6] = biological target: T1, Sulfonylurea receptor 2, Kir6.2; test: (§3) Activity against pig bladder KATP channel opening assessed as ability to relax field-stimulated pig detrusor; format: functional, Sus scrofa; conditions: target entry is the homologue from another species
[7] = biological target: T2, Sulfonylurea receptor 2, Kir6.2 (Homo sapiens); test: as §1; format: functional, cell-based; conditions: filed as partial agonist; procedure, shortened: as §2
[8] = biological target: T2, Sulfonylurea receptor 2, Kir6.2 (Homo sapiens); test: as §3; format: functional; conditions: Sus scrofa; filed as agonist; target entry is the homologue from another species
Rattus norvegicus [9] = test: Activity against volume-induced reflex neurogenic bladder contraction in urethral ligated rat measured as reduction in AUC at 3 umol/kg, iv; format: functional, Urinary bladder; set-up: scale not given: the % may be the effect or the level left
Rattus norvegicus [10] = test: Activity against spontaneous myogenic bladder contraction in partial outlet obstructed rat measured as reduction in AUC at 1 umol/kg, iv; format: functional; set-up: scale not given: the % may be the effect or the level left
Rattus norvegicus [11] = test: Activity against spontaneous myogenic bladder contraction in partial outlet obstructed rat measured as reduction in AUC at 0.03 umol/kg, iv; format: functional; set-up: scale not given: the % may be the effect or the level left
Rattus norvegicus [12] = test: Activity against spontaneous myogenic bladder contraction in partial outlet obstructed rat measured as reduction in MAP at 1 umol/kg, iv; format: functional; set-up: scale not given: the % may be the effect or the level left
Rattus norvegicus [13] = test: Activity against volume-induced reflex neurogenic bladder contraction in urethral ligated rat measured as reduction in AUC at 1 umol/kg, iv; format: functional, Urinary bladder; set-up: scale not given: the % may be the effect or the level left
Rattus norvegicus [14] = test: Activity against volume-induced reflex neurogenic bladder contraction in urethral ligated rat measured as reduction in MAP at 0.3 umol/kg, iv; format: functional, Urinary bladder; set-up: scale not given: the % may be the effect or the level left
Rattus norvegicus [15] = test: Activity against spontaneous myogenic bladder contraction in partial outlet obstructed rat measured as reduction in AUC at 0.3 umol/kg, iv; format: functional; set-up: scale not given: the % may be the effect or the level left
Rattus norvegicus [16] = test: Activity against spontaneous myogenic bladder contraction in partial outlet obstructed rat measured as reduction in AUC at 0.1 umol/kg, iv; format: functional; set-up: scale not given: the % may be the effect or the level left
Rattus norvegicus [17] = test: Activity against volume-induced reflex neurogenic bladder contraction in urethral ligated rat measured as reduction in MAP at 3 umol/kg, iv; format: functional, Urinary bladder; set-up: scale not given: the % may be the effect or the level left
Rattus norvegicus [18] = test: Activity against spontaneous myogenic bladder contraction in partial outlet obstructed rat measured as reduction in MAP at 0.1 umol/kg, iv; format: functional; set-up: scale not given: the % may be the effect or the level left
Rattus norvegicus [19] = test: Activity against volume-induced reflex neurogenic bladder contraction in urethral ligated rat measured as reduction in MAP at 1 umol/kg, iv; format: functional, Urinary bladder; set-up: scale not given: the % may be the effect or the level left
Rattus norvegicus [20] = test: Activity against spontaneous myogenic bladder contraction in partial outlet obstructed rat measured as reduction in MAP at 0.03 umol/kg, iv; format: functional; set-up: scale not given: the % may be the effect or the level left
Rattus norvegicus [21] = test: Activity against spontaneous myogenic bladder contraction in partial outlet obstructed rat measured as reduction in MAP at 0.3 umol/kg, iv; format: functional; set-up: scale not given: the % may be the effect or the level left
Rattus norvegicus [22] = test: Activity against volume-induced reflex neurogenic bladder contraction in urethral ligated rat measured as reduction in AUC at 0.3 umol/kg, iv; format: functional, Urinary bladder; set-up: scale not given: the % may be the effect or the level left

T1 sequence (Q14654 whole entry, canonical isoform): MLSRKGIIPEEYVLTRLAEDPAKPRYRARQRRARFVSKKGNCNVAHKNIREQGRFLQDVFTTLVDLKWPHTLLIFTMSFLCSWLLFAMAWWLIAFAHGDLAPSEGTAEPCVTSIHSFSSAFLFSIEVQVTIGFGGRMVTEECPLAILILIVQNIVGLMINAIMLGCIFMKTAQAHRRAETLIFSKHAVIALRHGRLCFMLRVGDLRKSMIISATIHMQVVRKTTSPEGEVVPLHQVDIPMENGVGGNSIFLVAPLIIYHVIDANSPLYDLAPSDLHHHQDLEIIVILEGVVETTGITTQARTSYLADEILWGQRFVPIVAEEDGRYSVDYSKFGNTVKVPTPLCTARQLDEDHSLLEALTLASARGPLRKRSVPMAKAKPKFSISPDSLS
T1 sequence (O60706 whole entry, canonical isoform): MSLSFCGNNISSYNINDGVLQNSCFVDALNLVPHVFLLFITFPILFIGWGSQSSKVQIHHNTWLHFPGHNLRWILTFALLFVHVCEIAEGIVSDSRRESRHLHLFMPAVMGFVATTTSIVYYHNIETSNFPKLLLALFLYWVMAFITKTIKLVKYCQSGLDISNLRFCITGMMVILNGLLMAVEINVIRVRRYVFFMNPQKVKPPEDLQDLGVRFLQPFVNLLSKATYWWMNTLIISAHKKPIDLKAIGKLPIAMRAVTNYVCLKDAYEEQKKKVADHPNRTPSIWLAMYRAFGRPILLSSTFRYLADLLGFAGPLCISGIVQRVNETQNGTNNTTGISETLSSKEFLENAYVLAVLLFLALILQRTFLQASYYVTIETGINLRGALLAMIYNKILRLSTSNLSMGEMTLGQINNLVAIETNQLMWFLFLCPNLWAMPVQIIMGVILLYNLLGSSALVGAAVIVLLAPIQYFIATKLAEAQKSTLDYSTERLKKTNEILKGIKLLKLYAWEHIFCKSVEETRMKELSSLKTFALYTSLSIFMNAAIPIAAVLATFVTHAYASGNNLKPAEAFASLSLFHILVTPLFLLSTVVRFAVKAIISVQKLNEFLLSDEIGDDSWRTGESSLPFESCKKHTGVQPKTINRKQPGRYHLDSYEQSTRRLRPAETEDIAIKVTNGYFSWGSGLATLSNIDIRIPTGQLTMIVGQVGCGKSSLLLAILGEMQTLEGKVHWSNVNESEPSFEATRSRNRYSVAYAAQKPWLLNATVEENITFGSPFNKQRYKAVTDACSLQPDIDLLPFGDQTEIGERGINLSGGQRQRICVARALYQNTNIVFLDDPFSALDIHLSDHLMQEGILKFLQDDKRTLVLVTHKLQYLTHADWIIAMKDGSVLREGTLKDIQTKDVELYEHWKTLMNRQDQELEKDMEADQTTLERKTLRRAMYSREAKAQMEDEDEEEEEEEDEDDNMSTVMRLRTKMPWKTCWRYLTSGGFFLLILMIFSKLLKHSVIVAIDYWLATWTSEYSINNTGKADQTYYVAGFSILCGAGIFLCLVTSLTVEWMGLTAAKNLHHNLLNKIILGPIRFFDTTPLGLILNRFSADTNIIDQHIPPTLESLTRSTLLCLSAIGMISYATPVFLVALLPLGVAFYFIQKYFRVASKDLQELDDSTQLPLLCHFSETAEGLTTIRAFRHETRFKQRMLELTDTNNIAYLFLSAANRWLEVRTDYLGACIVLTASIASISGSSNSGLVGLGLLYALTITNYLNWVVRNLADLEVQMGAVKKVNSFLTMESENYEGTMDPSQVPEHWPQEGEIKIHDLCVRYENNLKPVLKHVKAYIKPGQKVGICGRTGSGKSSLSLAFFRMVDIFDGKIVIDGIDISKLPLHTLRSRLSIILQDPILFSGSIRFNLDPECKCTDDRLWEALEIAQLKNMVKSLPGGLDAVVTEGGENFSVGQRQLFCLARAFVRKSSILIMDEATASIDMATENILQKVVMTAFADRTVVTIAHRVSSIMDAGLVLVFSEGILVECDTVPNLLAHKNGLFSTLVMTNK

Structure (SMILES)	EC50 [1]	Efficacy [2]	Efficacy [3]	EC50 [5]	EC50 [6]	also measured
CCc1cc(C#N)ccc1Nc1c(N[C@H](C)C(C)(C)C)c(=O)c1=O	2.34 µM	94%	71%	0.102 µM	0.676 µM	Efficacy [4]: 100%
CCC[C@H]1OC(O)=C2C1=NC1=C(C(=O)COC1)[C@H]2c1ccc(F)c(Br)c1 (racemic)	–	90%	36%	–	–	Activity [7]: Partial agonist; Activity [8]: Agonist
CC[C@H]1OC(O)=C2C1=NC1=C(C(=O)COC1)[C@H]2c1ccc(F)c(Br)c1 (racemic)	–	88%	40%	–	–	Activity [7]: Partial agonist; Activity [8]: Agonist
CC[C@H]1OC(O)=C2C1=NC1=C(C(=O)CSC1)[C@H]2c1ccc(F)c(Br)c1 (relative stereo)	–	100%	15%	–	–	Activity [7]: Partial agonist; Activity [8]: Agonist
O=C1COCC2=C1C(c1ccc(F)c(Br)c1)C1=C(O)OCC1=N2 (stereo in doubt; 6b)	0.0372 µM	–	–	0.000676 µM	0.214 µM	–
CC[C@H]1OC(O)=C2C1=NC1=C(C(=O)COC1)[C@H]2c1ccc(F)c(Br)c1 (stereo in doubt; 21b)	0.17 µM	–	–	0.0191 µM	0.282 µM	–
CCC[C@H]1OC(O)=C2C1=NC1=C(C(=O)COC1)[C@H]2c1ccc(F)c(Br)c1 (stereo in doubt; 23b)	0.0275 µM	–	–	0.0288 µM	0.513 µM	Activity (Rattus norvegicus [9]): 37.4%; Activity (Rattus norvegicus [10]): 93.1%; Activity (Rattus norvegicus [11]): 4.2%; Activity (Rattus norvegicus [12]): 40.7%; Activity (Rattus norvegicus [13]): 31.9%; Activity (Rattus norvegicus [14]): 22.6%; Activity (Rattus norvegicus [15]): 46.7%; Activity (Rattus norvegicus [16]): 19.1%; Activity (Rattus norvegicus [17]): 49.7%; Activity (Rattus norvegicus [18]): 9.6%; Activity (Rattus norvegicus [19]): 43.8%; Activity (Rattus norvegicus [20]): 5.1%; Activity (Rattus norvegicus [21]): 23.6%; Activity (Rattus norvegicus [22]): 16%
CCCC[C@H]1OC(O)=C2C1=NC1=C(C(=O)COC1)[C@H]2c1ccc(F)c(Br)c1 (stereo in doubt; 29b)	0.851 µM	–	–	0.331 µM	1.66 µM	–
CC[C@H]1OCC(O)=C2C1=NC1=C(C(=O)COC1)[C@H]2c1ccc(F)c(Br)c1 (stereo in doubt; 71a)	0.17 µM	–	–	0.129 µM	2.04 µM	–
CC[C@H]1OCC(O)=C2C1=NC1=C(C(=O)COC1)[C@H]2c1ccc(Cl)c(Cl)c1 (stereo in doubt; 74b)	0.17 µM	–	–	0.055 µM	2.29 µM	–
CC[C@H]1OCC(O)=C2C1=NC1=C(C(=O)COC1)[C@H]2c1ccc(Br)c(Cl)c1 (stereo in doubt; 76b)	0.245 µM	–	–	0.245 µM	13.5 µM	–

— ChEMBL document CHEMBL1137338, “Effects of substitution on 9-(3-bromo-4-fluorophenyl)-5,9-dihydro-3H,4H-2,6-dioxa-4- azacyclopenta[b]naphthalene-1,8-dione, a dihydropyridine ATP-sensitive potassium channel opener” (J Med Chem, 2006)
